Source: PubChem
Ba/F3 V617F tox – loss of viability in JAK2V617F-driven Ba/F3 cells | Ba/F3 EpoR-JAK2V617F viability, ATP luminescence | inhibition, % at 5.6 µM | 220,000 compounds, 1.1% hits;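 active means inhibition above the campaign mean plus 3 SD over all tested compounds, cut at about 24% in these data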;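 further: cytokine-independent growth of Ba/F3 cells driven by EpoR plus mutant JAK2; 0% = DMSO-treated cells and 100% = JAK inhibitor I control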
APP transl inh – APP translation inhibition | inhibition, % at 2 µM | SH-SY5Y APP 5'UTR-luciferase reporter, luminescence | 190,000 compounds, 0.82% hits;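 active means inhibition above a set limit, derived from the sample mean plus 3 SD, cut at about 45% in these data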
BaF3 parental – reduces parental Ba/F3 cell viability, JAK2V617F counter-screen; CellTiter-Glo ATP luminescence; inhibition, % at 5.6 µM; 220,000 compounds, 1.1% hits;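 active means inhibition above a per-campaign cutoff, the mean inhibition of all tested compounds plus 3 SD, cut at about 27% in these data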;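 further: 0% = DMSO wells and 100% = JAK Inhibitor I control wells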
IEC-6 cytotox – IEC-6 cytotoxicity, counter-screen for KLF5 inhibitors. AID 1825. inhibition, % at 5 µM. 290,000 compounds, 0.78% hits. luminescence viability; in the data active means inhibition above about 22%;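 further: 0% = plate median of test compound wells and 100% = cytotoxic reference compound wells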
MT stabilizer – stabilizes microtubules in HeLa cells. HeLa tubulin immunostaining HCS, 24 h; share of cells brighter than vehicle mean+2SD. % tubulin-high responders, % at 10 µM. 200,000 compounds, 0.83% hits. AID 2205;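 active means plate Z-score above 3 for both tubulin-high and condensed-nucleus cell shares, with cell loss under 80%, at 10 µM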;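 further: anti alpha tubulin signal scored within the nucleus-defined area of each cell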
bCat nuc transl – modulators of beta-catenin nuclear translocation. AID 1665. 190,000 compounds, 0.3% hits. nuclear translocation activity, % at 5 µM. HeLa beta-catenin nuclear translocation, immunofluorescence imaging;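 active means nuclear translocation activity above 50% at 5 µM, with a well cell count of 50 or more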;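 further: per-cell ratio of nuclear to cytoplasmic median beta-catenin stain intensity; plate controls were DMSO negative control for no effect and GSK-3 inhibitor IX positive control for full effect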
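Test system: HeLa cells, endogenous beta-catenin; Compound: single 5 µM dose plus 0.02–20 µM confirmation series; Times: compound exposure 24 h at 37°C; Signal: fluorescence imaging of beta-catenin antibody stain plus DAPI; Read-out: % activation, nuclear-to-cytoplasmic median beta-catenin signal ratio per cell.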
Numbers without * were called inactive; / = not tested or not shown; ! = not active in a repeat. Sampled rows, rich in hits. Any-hit rate of the full collection: about 2.2%.

SMILES	Ba/F3 V617F tox	APP transl inh	BaF3 parental	IEC-6 cytotox	MT stabilizer	bCat nuc transl
O=C(c1sc(N2CCOCC2)nc1-c1ccccc1)N1CCCCC1	8	23	11	8	5	3
CCOC(=O)N1CCN(Cc2ccc3c(c2)OCO3)CC1	/	/	/	-6	/	/
COc1ccc(-n2c(-c3ccc(Br)cc3)nc(=S)c3c2CCCC3)cc1	-3	8	4	-1	2	-1
CNC(C)C#Cc1c(-c2cc(OC)c(OC)c(OC)c2)noc1C (centres undefined)	/	/	/	0	/	/
COC(=O)C1=C(Nc2ccc(C)cc2)C=C(C)C(C(=O)OC)C1c1cccc(OC)c1 (centres undefined)	1	-20	4	0	18	57*
O=C(CN1CCC(C(=O)c2ccc(Cl)cc2)CC1)NC1CCCC1	/	/	/	-2	/	/
O=C(O)CC1S/C(=N/N=C/C=C/c2ccccc2)NC1=O (centres undefined)	3	3	97*!	10	3	-1
CCOC(=O)c1ccc(N2C(=O)CC(N3CCC(Nc4ccc(F)cc4)CC3)C2=O)cc1 (centres undefined)	4	17	49*	3	2	0
CCCCCCCn1c2c(c(=N)c3ccccc31)CCC2	99*	7	78*	34*	7	0
CCN(c1ccc(NC(=O)c2ccc(Cl)nc2)cc1)C(C)C	77*	60*	69*	69*	23*	27
Brc1ccc(-c2nnc3sc(CN4CCC5(CC4)OCCO5)cn23)cc1	4	-13	6	3	3	0
CC(C)(C)c1nc2ccccc2c2nnc(SCC(=O)Nc3nc4ccccc4s3)n12	1	-4	4	1	9	2
COc1cc2c(cc1OC)C1=NC(=O)CN1C(SCc1ccccc1)=N2	0	-12	5	1	4	3
COc1cccc(/C=N/Nc2nc(Nc3ccccc3)nc(-n3nc(C)cc3C)n2)c1O	1	79*	6	12	3	/
Cc1csc2nc3cc(C(N)=O)ccc3c(=O)n12	/	/	/	/	/	-1
C/C(=N\NC(=O)Cc1ccc(Cl)cc1)c1ccc(F)cc1	/	/	/	2	/	/
COc1ccc(CCNC(=O)CSc2nc3[nH]ncc3c(=O)n2-c2ccc(C)c(Cl)c2)cc1OC	4	2	7	-3	1	/
CCCOc1ccccc1C1C(C(=O)OC)=CN(C(C)C)C=C1C(=O)OC	2	18	7	-12	3	2
Cc1ccc(-n2c(N)c(C(=O)Nc3ccccc3F)sc2=S)cc1C	2	-2	3	6	3	-1
O=C1C(Cl)=C(NCCCN2CCOCC2)C(=O)N1CCc1ccccc1	5	51*	4	8	3	/
N=c1n(Cc2ccc(Cl)cc2)c2ccccc2n1CC(O)COc1ccccc1 (centres undefined)	12	-6	36*	-5	21*	6
O=C(O)COc1ccc(NC(=O)C(c2ccccc2)c2ccccc2)cc1	/	/	/	1	/	/
CCn1c(CNc2ccccc2Cl)nnc1SCCN1CCCCC1	3	-3	1	3	2	1
Cc1c(C(C)(C)C)c(C=S)n2ccccc12	-2	70*	3	5	2	-4
N=c1c2c(n(Cc3ccc(Br)cc3)c3c1CCC3)CCCC2	100*	-3	75*	18	3	-2
SMILES	Ba/F3 V617F tox	APP transl inh	BaF3 parental	IEC-6 cytotox	MT stabilizer	bCat nuc transl
Cc1cccc(C)c1NC(=O)Nc1cccs1	-2	6	1	-2	1	/
FC(F)(F)c1ccccc1NC(=S)N/N=C1\CC2CC=CC12 (centres undefined)	4	86*	11	0	11	/
Cc1nc2c(-c3ccc(Cl)cc3)c(C)[nH]n2c(=O)c1Cc1ccccc1	31*	42	41*	14	2	3
COc1ccccc1C1CC(=O)NC(C)=C1C(=O)OCC1CCCO1 (centres undefined)	5	-12	0	-1	2	-2
Cc1nc2ccc(NS(=O)(=O)c3ccc4c(c3)OCCO4)cc2s1	42*	-11	53*	14	2	0
COc1cccc(/C=N/NC(=O)c2cc3c(OC)cccc3[nH]2)c1O	-3	45*	1	0	2	4
S=C(Nc1ccccc1)Nc1ccc(OCc2ccc(Cl)cc2Cl)cc1	-2	70*	1	-7	2	-5
C=C(C)C1CC=C(C)/C(=N\NC(=O)CNc2cccc3ccccc23)C1 (centres undefined)	-1	-10	2	-1	7	-1
